Measurements gathered from unrelated publications.
Target: cAMP-dependent protein kinase catalytic subunit PRKX (PRKX, Homo sapiens, UniProt P51817)
Sequence (P51817 1-358, as in one of the studies): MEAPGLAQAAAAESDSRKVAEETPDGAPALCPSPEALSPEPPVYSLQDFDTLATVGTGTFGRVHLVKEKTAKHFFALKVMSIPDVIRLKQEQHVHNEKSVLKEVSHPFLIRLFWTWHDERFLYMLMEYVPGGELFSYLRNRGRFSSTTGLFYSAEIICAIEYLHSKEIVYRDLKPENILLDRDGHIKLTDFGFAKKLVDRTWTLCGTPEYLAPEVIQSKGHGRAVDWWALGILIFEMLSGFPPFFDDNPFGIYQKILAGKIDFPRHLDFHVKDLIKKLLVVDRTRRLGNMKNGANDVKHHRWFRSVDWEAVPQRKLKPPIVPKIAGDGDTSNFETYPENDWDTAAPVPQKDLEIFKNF

Compound	observed	method	concentration	remaining binding
CN(C)c1nccc(-c2cnn3ncccc23)n1	binding	–	1 µM	100%
CO[C@H]1CC[C@H](CNc2ccc(S(=O)(=O)NC(=O)c3ccc(N4CCN(CC5=C(c6ccc(Cl)cc6)CC(C)(C)CC5)CC4)cc3Oc3cnc4[nH]ccc4c3)cc2[N+](=O)[O-])CC1	cell-free assay	competition with immobilised ligand	1 µM	100%
O=C(NCC1CCOCC1)c1n[nH]cc1NC(=O)c1c(F)cccc1F	binding	competition with immobilised ligand	1 µM	100%
CN(c1nccc(-c2cnn3ncccc23)n1)C1CC1	binding	–	1 µM	98%
C[C@@H]1CN(c2cc(-c3nn(C)c4ccc(OC5(C)CC5)cc34)ncn2)C[C@H](C)O1	cell-free assay	competition with immobilised ligand	1 µM	92%
CNC(=O)[C@@H]1CC[C@@H](n2c(-c3ccc4cnccc4c3)nc3ccc(C(=O)NCc4cccc(C(N)=O)c4)cc32)C1	binding	competition with immobilised ligand	1 µM	100%
N[C@@H]1CCN(c2nccc(-c3cnn4ncccc34)n2)C1	binding	–	1 µM	100%
O=C(Nc1cnc(Oc2ccc(F)cc2)nc1)N1CCc2ncccc2[C@@H]1c1ccc(F)cc1	cell-free assay	competition with immobilised ligand	1 µM	93%
c1cncc(-c2cccc(Nc3nccc(NC4CCCCC4)n3)c2)c1	binding	competition with immobilised ligand	10 µM	80%
F[C@@H]1CCN(c2nccc(-c3cnn4ncccc34)n2)C1	binding	–	1 µM	100%
O=C(NCCCN1CCOCC1)c1ccc(Nc2nccc(-c3cc4ccccc4s3)n2)cc1	binding	competition with immobilised ligand	1 µM	85%
C[C@H]1CCN(c2nccc(-c3cnn4ncccc34)n2)C1	binding	–	1 µM	100%
COCCOc1nc(-c2ccc(Cl)nc2)nc2c1CN(C(=O)c1ncn3ccccc13)CC2	cell-free assay	competition with immobilised ligand	0.1 µM	100%
COc1cnc(Nc2cccc(S(N)(=O)=O)c2)nc1N1CCN(c2ccccc2)C(=O)C1	binding	competition with immobilised ligand	1 µM	91%
c1cnn2ncc(-c3ccnc(N4CCC45COC5)n3)c2c1	binding	–	1 µM	68%
CCN1CCN(Cc2ccc(C(=O)Nc3ccc(C)c(Oc4ccc5c(c4)CC(=O)N5)c3)cc2C(F)(F)F)CC1	binding	competition with immobilised ligand	1 µM	100%
O=C(N[C@H]1CCCCC/C=C\C2C[C@@]2(C(=O)O)NC(=O)[C@@H]2C[C@@H](Oc3ccncc3)CN2C1=O)OC1CCCC1 (some centres unmarked)	cell-free assay	competition with immobilised ligand	1 µM	80%
O=C(NCCCN1CCOCC1)c1ccc(Nc2ncc(Cl)c(-c3ccc(Cl)s3)n2)cc1	binding	competition with immobilised ligand	1 µM	100%
Nc1cnc(N2CCc3cc(S(=O)(=O)Nc4c(F)cc(Cl)cc4F)cc(N4CCCC4=O)c32)nc1	cell-free assay	competition with immobilised ligand	1 µM	99%
O=C(c1ccc(Nc2ncc(Cl)c(-c3ccc(Cl)s3)n2)cc1)N1CCC(N2CCCC2)CC1	binding	competition with immobilised ligand	1 µM	95%
